Experimental data published in ChEMBL document CHEMBL4673335, “Store-Operated Calcium Entry as a Therapeutic Target in Acute Pancreatitis: Discovery and Development of Drug-Like SOCE Inhibitors” (J Med Chem, 2020).
Activity calls are given as the source filed them. The rule behind the calls is not given here.

Experiments:
[1] = target: T1, ORAI1/STIM1 (Homo sapiens) (UniProt Q96D31+Q13586); assay: Inhibition of STIM1/Orai1 (unknown origin) expressed in HEK293 cells assessed as reduction in tBHQ-induced calcium response at 10 uM relative to control; assay type: cell-based
Procedure, shortened: (§1)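 HEK cells, calcium imaging by fluorescence microscopy. Ca2+ added after 600 s and intracellular levels recorded. Traces averaged over 200 cells, then scored as AUC, peak amplitude and slope of the Ca2+ rise versus untreated control. Compound working solutions diluted from a 50 mM DMSO stock to 0.1% DMSO in physiologic buffer.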

HEK293 [2] = assay: Cytotoxicity in HEK293 cells assessed as cell viability at 50 uM after 72 hrs by MTT assay; assay type: cell-based; settings: human, hek293, 72 h
Procedure, shortened: (§2)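 MTT viability in HEK cells after 72 h treatment at 50 μM, with or without 100 μM uridine. MTT at 0.25 mg/mL final for 60 min at 37 °C, solubilized in isopropyl alcohol/HCl (1 M), absorbance read at 570 nm. Mean ± SEM, Student t-test against control.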

HEK293 [3] = assay: Cytotoxicity in HEK293 cells assessed as cell viability at 50 uM after 72 hrs in presence of excess uridine by MTT assay; assay type: cell-based; settings: human, hek293, 72 h; procedure, shortened: as §2
[4] = Metabolic stability in mouse liver microsomes assessed as compound remaining after 1 hr; assay type: ADME, Microsome; settings: read-out: Stabilty
Procedure, shortened: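 Pooled male CD-1 mouse liver microsomes (20 mg/mL protein stock), NADPH-activated. Substrate at 5 μM. Residual parent measured after 1 h incubation.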

[5] = Thermodynamic aqueous solubility; assay type: physicochemical; settings: read-out: Therm_solubility
Procedure, shortened: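 About 3 mg compound in 3 mL deionized water, vortexed, sonicated 5 min, then shaken overnight at 25 °C. Filtered through a 0.22 μm membrane, DMSO added, diluted about 1:10 in water. Quantified by LC–UV against DMSO standard solutions.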

[6] = target: T1, ORAI1/STIM1 (Homo sapiens); assay: Inhibition of STIM1/Orai1 (unknown origin) expressed in HEK293 cells assessed as reduction in tBHQ-induced calcium response by measuring decrease in peak amplitude of calcium entry at 10 uM relative to control; assay type: cell-based; procedure, shortened: as §1
[7] = target: T1, ORAI1/STIM1 (Homo sapiens); assay: Inhibition of STIM1/Orai1 (unknown origin) expressed in HEK293 cells assessed as reduction in tBHQ-induced calcium response by measuring decrease in slope of calcium entry at 10 uM relative to control; assay type: cell-based; procedure, shortened: as §1
ORAI1/STIM1 = ORAI1/STIM1 (Homo sapiens, UniProt Q13586+Q96D31); assay: Inhibition of STIM1/Orai1 (unknown origin) expressed in HEK293 cells assessed as reduction in tBHQ-induced calcium response; assay type: cell-based
HEK293 [8] = assay: Cytotoxicity in HEK293 cells assessed as cell viability at 10 uM after 24 hrs by MTT assay; assay type: cell-based; settings: human, hek293, 24 h
Procedure, shortened: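 MTT viability assay. HEK cells seeded at 20,000 per well, treated 24 h after plating for a further 24 h. MTT at 0.25 mg/mL final for 60 min at 37 °C. Crystals dissolved in isopropyl alcohol/HCl (1 M), absorbance read at 570 nm. Compounds diluted to 0.1% DMSO in culture medium.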

[9] = target: T1, ORAI1/STIM1 (Homo sapiens); assay: Inhibition of STIM1/Orai1 (unknown origin) expressed in HEK293 cells assessed as reduction in tBHQ-induced calcium response by measuring decrease in calcium entry AUC at 10 uM relative to control; assay type: cell-based; procedure, shortened: as §1
[10] = dose 3.0 µM, in the assay text read “at 3 uM” for “at 10 uM”

Chain of ORAI1/STIM1 (Q96D31 whole entry): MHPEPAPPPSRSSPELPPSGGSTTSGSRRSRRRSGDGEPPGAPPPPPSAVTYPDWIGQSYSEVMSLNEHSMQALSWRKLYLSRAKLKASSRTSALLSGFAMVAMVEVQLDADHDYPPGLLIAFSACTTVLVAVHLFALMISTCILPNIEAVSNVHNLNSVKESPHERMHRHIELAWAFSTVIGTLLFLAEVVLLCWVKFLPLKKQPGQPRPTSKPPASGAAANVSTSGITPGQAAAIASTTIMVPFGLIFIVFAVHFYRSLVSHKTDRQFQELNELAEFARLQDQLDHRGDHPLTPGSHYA
Chain of ORAI1/STIM1 (Q13586 whole entry): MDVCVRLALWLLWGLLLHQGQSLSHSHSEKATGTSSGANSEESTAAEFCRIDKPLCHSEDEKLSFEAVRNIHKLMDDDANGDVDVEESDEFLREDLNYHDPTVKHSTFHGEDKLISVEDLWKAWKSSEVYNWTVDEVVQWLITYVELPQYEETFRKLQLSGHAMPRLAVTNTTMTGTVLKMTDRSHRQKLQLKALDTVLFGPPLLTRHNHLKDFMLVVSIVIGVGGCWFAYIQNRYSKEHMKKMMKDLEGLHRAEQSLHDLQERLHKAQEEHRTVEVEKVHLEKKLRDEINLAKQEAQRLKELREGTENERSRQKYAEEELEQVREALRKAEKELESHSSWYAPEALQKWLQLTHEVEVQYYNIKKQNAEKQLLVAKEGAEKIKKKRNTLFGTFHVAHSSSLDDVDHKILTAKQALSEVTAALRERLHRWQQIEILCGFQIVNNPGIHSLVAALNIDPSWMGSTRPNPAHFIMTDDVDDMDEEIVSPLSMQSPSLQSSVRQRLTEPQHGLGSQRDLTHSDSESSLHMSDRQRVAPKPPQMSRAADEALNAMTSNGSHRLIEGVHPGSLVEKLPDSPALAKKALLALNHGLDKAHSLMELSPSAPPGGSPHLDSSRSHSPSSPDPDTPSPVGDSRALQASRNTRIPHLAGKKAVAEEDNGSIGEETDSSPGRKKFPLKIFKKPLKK
T1 sequence (Q13586 23-685 partner limits assumed): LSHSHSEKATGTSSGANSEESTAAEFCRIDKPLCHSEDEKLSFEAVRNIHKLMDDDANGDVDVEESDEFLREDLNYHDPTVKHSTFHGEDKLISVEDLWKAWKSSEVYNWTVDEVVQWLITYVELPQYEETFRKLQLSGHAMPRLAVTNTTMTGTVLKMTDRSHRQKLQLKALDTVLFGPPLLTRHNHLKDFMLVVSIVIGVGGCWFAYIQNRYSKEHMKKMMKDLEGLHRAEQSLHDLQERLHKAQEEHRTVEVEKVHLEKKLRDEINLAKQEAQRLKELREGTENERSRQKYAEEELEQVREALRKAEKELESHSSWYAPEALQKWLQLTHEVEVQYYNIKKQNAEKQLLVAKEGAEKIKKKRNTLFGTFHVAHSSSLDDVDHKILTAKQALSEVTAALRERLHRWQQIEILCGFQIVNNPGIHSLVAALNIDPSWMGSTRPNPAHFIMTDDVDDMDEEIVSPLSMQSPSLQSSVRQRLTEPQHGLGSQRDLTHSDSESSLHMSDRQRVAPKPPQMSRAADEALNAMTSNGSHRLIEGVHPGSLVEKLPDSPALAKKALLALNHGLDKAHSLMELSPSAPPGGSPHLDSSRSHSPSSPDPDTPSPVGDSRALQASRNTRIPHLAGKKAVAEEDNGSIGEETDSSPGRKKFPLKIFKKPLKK
T1 sequence (Q96D31 whole entry): as the sequence (Q96D31 whole entry) above

COc1cc(OC)cc(-c2ccc(-c3cn(-c4cccc(C(=O)O)c4)nn3)cc2)c1
inhibition ([1]; dose 10.0 µM): 75.4%

O=C(O)c1cccc(-n2cc(-c3ccc(-c4ccc5c(c4)OCO5)cc3)nn2)c1
inhibition ([1]; dose 10.0 µM): 0%

CSc1cccc(-c2ccc(-n3cc(-c4cccc(C(=O)O)c4)nn3)cc2)c1
inhibition [1, 10]: 23.6%

O=C(Nc1ccc(-n2nc(C(F)(F)F)cc2C(F)(F)F)cc1)c1ccncc1F
Activity (HEK293 [2]): Toxic
Activity (HEK293 [3]): Toxic

COc1ccccc1-c1ccc(-c2cn(-c3cccc(C(=O)O)c3)nn2)cc1
inhibition [1, 10]: 12%

COc1ccc(OC)c(-c2ccc(-c3cn(-c4cccnc4)nn3)cc2)c1
inhibition ([1]; dose 10.0 µM): 1.2%

O=C(O)c1cccc(-c2cn(-c3ccc(-c4ccc5c(c4)OCO5)cc3)nn2)c1
inhibition ([1]; dose 10.0 µM): 67.3%

CSc1cccc(-c2ccc(-c3cn(-c4cccc(C(=O)O)c4)nn3)cc2)c1
inhibition ([1]; dose 10.0 µM): 0%

COc1cccc(OC)c1-c1ccc(-n2cc(-c3cccc(C(=O)O)c3)nn2)cc1
inhibition ([1]; dose 10.0 µM): 25.8%

COc1cccc(-c2ccc(-n3cc(-c4cccc(C(=O)[O-])c4)nn3)cc2)c1.[Na+]
remaining at 1 h [4]: 91%
solubility thermodynamic [5]: 856 µg/mL

COc1ccc(F)c(-c2ccc(-c3cn(-c4cccc(C(=O)O)c4)nn3)cc2)c1
inhibition [6]: Active
inhibition [7]: Active
IC50 (ORAI1/STIM1): 866 nM
inhibition ([1]; dose 10.0 µM): 88.9%
Activity (HEK293 [8]): 92.3%
inhibition [9]: Active

COc1ccc(-c2ccc(-n3cc(-c4cccc(C(=O)O)c4)nn3)cc2)cc1OC
inhibition [1, 10]: 54.3%

COc1cccc(-c2ccc(-n3cc(-c4cccc(C(=O)O)c4)nn3)cc2)c1 [listing 1 of 2 here]
inhibition [6]: Active
inhibition [7]: Active
inhibition [1, 10]: 85.1%
inhibition [9]: Active

O=C(O)c1cccc(-n2cc(-c3ccc(-c4ccc5c(c4)OCCO5)cc3)nn2)c1
inhibition ([1]; dose 10.0 µM): 81.1%
Activity (HEK293 [8]): 71.7%

COc1ccc(OC)c(-c2ccc(-c3cn(-c4cccc(C(=O)O)c4)nn3)cc2)c1
inhibition [6]: Active
IC50 (ORAI1/STIM1): 1790 nM
inhibition ([1]; dose 10.0 µM): 87.8%
Activity (HEK293 [8]): 71.8%
inhibition [9]: Active

COc1ccc(OC)c(-c2ccc(-n3cc(-c4ccncc4F)nn3)cc2)c1
inhibition ([1]; dose 10.0 µM): -4.9%

COc1ccc(F)c(-c2ccc(-n3cc(-c4cccc(C(=O)O)c4)nn3)cc2)c1 [listing 1 of 2 here]
Activity (HEK293 [2]): Non-Toxic
Activity (HEK293 [3]): Non-Toxic
IC50 (ORAI1/STIM1): 361 nM
Activity (HEK293 [8]): 91.1%

O=C(O)c1cccc(-c2cn(-c3ccc(-c4cccc5c4OCCO5)cc3)nn2)c1
inhibition [6]: Active
inhibition [7]: Active
IC50 (ORAI1/STIM1): 1620 nM
inhibition [1, 10]: 70.9%
Activity (HEK293 [8]): 90.5%
inhibition [9]: Active

COc1ccc(OC)c(-c2ccc(-n3cc(-c4ccnc(C(=O)O)c4)nn3)cc2)c1
inhibition ([1]; dose 10.0 µM): 79.9%

O=C(O)c1cccc(NC(=O)c2ccc(-c3ccc4c(c3)OCCO4)cc2)c1
Activity (HEK293 [3]): Non-Toxic
inhibition ([1]; dose 10.0 µM): 22.6%
Activity (HEK293 [8]): 95.3%

COC(=O)c1cc(-n2cc(-c3ccc(-c4cc(OC)ccc4OC)cc3)nn2)ccn1
inhibition ([1]; dose 10.0 µM): 73.5%

COc1ccc(OC)c(-c2ccc(-n3cc(-c4cccc(C(=O)O)c4)nn3)cc2)c1
inhibition ([1]; dose 10.0 µM): 76.2%

Cc1c(-c2ccc(-c3ccccc3F)cc2)nc2ccc(F)cc2c1C(=O)O [BREQUINAR]
Activity (HEK293 [2]): Non-Toxic

COc1ccc(OC)c(-c2ccc(-c3cn(-c4ccncc4F)nn3)cc2)c1
inhibition ([1]; dose 10.0 µM): 26.2%

COc1cc(OC)cc(-c2ccc(-n3cc(-c4cccc(C(=O)O)c4)nn3)cc2)c1 [listing 1 of 2 here]
inhibition [6]: Active
inhibition [7]: Active
inhibition [1, 10]: 73.8%
inhibition [9]: Active

COc1ccc(-c2ccc(-n3cc(-c4cccc(C(=O)O)c4)nn3)cc2)c(OC)c1
inhibition ([1]; dose 10.0 µM): 56.4%

O=C(O)c1cccc(-c2cn(-c3ccc(-c4ccc5c(c4)OCCO5)cc3)nn2)c1 [listing 1 of 2 here]
Activity (HEK293 [2]): Non-Toxic
Activity (HEK293 [3]): Non-Toxic
IC50 (ORAI1/STIM1): 1200 nM

COc1ccc(OC)c(-c2ccc(-n3cc(-c4ccccn4)nn3)cc2)c1
inhibition ([1]; dose 10.0 µM): 0%

COc1cccc(-c2ccc(-n3cc(-c4cccc(C(=O)O)c4)nn3)cc2)c1 [listing 2 of 2 here]
Activity (HEK293 [2]): Non-Toxic
Activity (HEK293 [3]): Non-Toxic
IC50 (ORAI1/STIM1): 807 nM

COc1ccc(-c2ccc(-c3cn(-c4cccc(C(=O)O)c4)nn3)cc2)c(OC)c1
inhibition ([1]; dose 10.0 µM): 53%

COc1ccc(F)c(-c2ccc(-n3cc(-c4cccc(C(=O)O)c4)nn3)cc2)c1 [listing 2 of 2 here]
inhibition [6]: Active
inhibition [7]: Active
inhibition ([1]; dose 10.0 µM): 74.7%
inhibition [9]: Active

Cc1cccc(F)c1C(=O)Nc1cnc(-c2cc3c(cc2Cl)OC(F)(F)O3)cn1 [ZEGOCRACTIN]
Activity (HEK293 [2]): Toxic
Activity (HEK293 [3]): Toxic

O=C([O-])c1cccc(-c2cn(-c3ccc(-c4ccc5c(c4)OCCO5)cc3)nn2)c1.[Na+]
remaining at 1 h [4]: 94%
solubility thermodynamic [5]: 668 µg/mL

COc1cc(OC)cc(-c2ccc(-n3cc(-c4cccc(C(=O)O)c4)nn3)cc2)c1 [listing 2 of 2 here]
Activity (HEK293 [2]): Non-Toxic
Activity (HEK293 [3]): Non-Toxic
IC50 (ORAI1/STIM1): 802 nM
Activity (HEK293 [8]): 94.3%

COc1ccc(F)c(-c2ccc(-n3cc(-c4cccc(C(=O)[O-])c4)nn3)cc2)c1.[Na+]
remaining at 1 h [4]: 93%
solubility thermodynamic [5]: 1170 µg/mL

COc1ccccc1-c1ccc(-n2cc(-c3cccc(C(=O)O)c3)nn2)cc1
inhibition ([1]; dose 10.0 µM): 45.9%

COc1cccc(-c2ccc(-c3cn(-c4cccc(C(=O)O)c4)nn3)cc2)c1
inhibition [1, 10]: 29.5%

O=C(O)c1cccc(-n2cc(-c3ccc(-c4ccccc4)cc3)nn2)c1
inhibition [1, 10]: 1.8%

O=C(O)c1cccc(-c2cn(-c3ccc(-c4cccc(O)c4)cc3)nn2)c1
inhibition [1, 10]: 0%

COc1ccc(OC)c(-c2ccc(-c3cn(-c4ccncc4)nn3)cc2)c1
inhibition ([1]; dose 10.0 µM): -1.7%

O=C(O)c1cccc(-c2cn(-c3ccc(-c4ccccc4)cc3)nn2)c1
inhibition ([1]; dose 10.0 µM): 51%

COc1cccc(-c2ccc(-c3cn(-c4cccc(C(=O)O)c4)nn3)cc2)c1OC
inhibition [6]: Active
inhibition [7]: Active
IC50 (ORAI1/STIM1): 781 nM
inhibition ([1]; dose 10.0 µM): 93.3%
inhibition [9]: Active

O=C(O)c1cccc(C(=O)Nc2ccc(-c3ccc4c(c3)OCCO4)cc2)c1
Activity (HEK293 [2]): Toxic
Activity (HEK293 [3]): Non-Toxic
inhibition ([1]; dose 10.0 µM): 51.8%
Activity (HEK293 [8]): 50.3%

C/C(O)=C(\C#N)C(=O)Nc1ccc(C(F)(F)F)cc1 [TERIFLUNOMIDE]
Activity (HEK293 [2]): Non-Toxic

COc1cc(OC)cc(-c2ccc(-n3cc(-c4cccc(C(=O)[O-])c4)nn3)cc2)c1.[Na+]
remaining at 1 h [4]: 92%
solubility thermodynamic [5]: 18.7 µg/mL

COc1ccc(-c2ccc(-c3cn(-c4cccc(C(=O)O)c4)nn3)cc2)cc1OC
inhibition ([1]; dose 10.0 µM): 39.6%

O=C(O)c1cccc(-n2cc(-c3ccc(-c4cccc5c4OCCO5)cc3)nn2)c1
inhibition ([1]; dose 10.0 µM): 44.1%

O=C(O)c1cccc(-c2cn(-c3ccc(-c4ccc5c(c4)OCCO5)cc3)nn2)c1 [listing 2 of 2 here]
inhibition [6]: Active
inhibition [7]: Active
inhibition ([1]; dose 10.0 µM): 77.5%
inhibition [9]: Active

COc1ccc(OC)c(-c2ccc(-c3cn(-c4ccnc(C(=O)O)c4)nn3)cc2)c1
inhibition ([1]; dose 10.0 µM): 57.2%
